Laboratory results reported in ChEMBL document CHEMBL1140904, “Synthesis and analysis of novel glycerolipids for the treatment of metabolic syndrome” (J Med Chem, 2009).
Calls of active or inactive are those of the source. The calls are words filed in the database; no cut-off is given here.

Tests used:
[1] = tested on: Rattus norvegicus; experiment: Effect on fatty acid composition in Wistar rat assessed as change in liver 18;2, n-6 level at dose equivalent to 85 umol of tetradecylthioacetic acid, po after 6 days; type: functional
Outline: (§1)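 Male Wistar rats were gavaged once daily for 6 days with compound in 0.5% CMC at 85 or 250 µmol TTA-equivalent per animal. Controls received palmitic acid. Liver was homogenized in 0.25 M sucrose/10 mM HEPES pH 7.4/1 mM EDTA at 0-4 °C. Lipids were extracted with chloroform:methanol 2:1 and spiked with 21:0 internal standard. Fatty acids were BF3-methanol transesterified and quantified as wt%. Values are mean ± SD, n=5.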

[2] = tested on: Rattus norvegicus; experiment: Effect on fatty acid composition in Wistar rat assessed as change in liver saturated fatty acid level at dose equivalent to 250 umol of tetradecylthioacetic acid, po after 6 days; type: functional; outline: as §1
[3] = tested on: Rattus norvegicus; experiment: Decrease in liver cholesterol level in Wistar rat at dose equivalent to 250 umol of tetradecylthioacetic acid, po after 6 days relative to control; type: functional; parameters: scale not given: the % may be the effect or the level left
Outline: (§2)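 Male Wistar rats (170-210 g), housed in pairs with chow and water, were gavaged once daily for 6 days with test lipid in 0.5% (w/v) carboxymethylcellulose at 85 or 250 µmol TTA-equivalent per animal. Controls received palmitic acid in CMC. Plasma triacylglycerol and cholesterol were measured with an enzymatic kit, and liver levels were also determined. Values are mean ± SD, n=5 rats.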

[4] = tested on: Rattus norvegicus; experiment: Effect on fatty acid composition in Wistar rat assessed as change in plasma LCn-6/18:2 level at dose equivalent to 250 umol of tetradecylthioacetic acid, po after 6 days; type: functional
[5] = tested on: Rattus norvegicus; experiment: Effect on fatty acid composition in Wistar rat assessed as change in liver MUFA level at dose equivalent to 85 umol of tetradecylthioacetic acid, po after 6 days; type: functional; outline: as §1
[6] = tested on: Rattus norvegicus; experiment: Induction of PPAR-alpha-regulated fatty acyl-CoA oxidase activity in po dosed Wistar rat after 6 days; type: functional, organism-based
Outline: (§3)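 Rats were dosed by gastric intubation for 6 days at 85 or 250 µmol TTA-equivalent in 0.5% CMC, with palmitic acid controls. Fatty acyl-CoA oxidase was measured in the liver postnuclear fraction by a coupled assay, following H2O2 production as the rise in dichlorofluorescein absorbance with palmitoyl-CoA. Mean ± SD, n=5.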

[7] = tested on: Rattus norvegicus; experiment: Effect on fatty acid composition in Wistar rat assessed as change in plasma PUFA level at dose equivalent to 85 umol of tetradecylthioacetic acid, po after 6 days; type: functional
[8] = tested on: Rattus norvegicus; experiment: Effect on fatty acid composition in Wistar rat assessed as change in liver PUFA level at dose equivalent to 250 umol of tetradecylthioacetic acid, po after 6 days; type: functional; outline: as §1
[9] = tested on: Rattus norvegicus; experiment: Induction of PPAR-alpha-regulated CPT2 activity in po dosed Wistar rat after 6 days relative to control; type: functional
Outline: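 Wistar rats were dosed orally for 6 days (85 or 250 µmol TTA-equivalent in 0.5% CMC; palmitic acid controls). CPT-II activity was measured in the liver mitochondrial fraction, prepared from sucrose/HEPES pH 7.4/EDTA homogenate at 0-4 °C. Means ± SD from 5 rats per group.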

[10] = tested on: Rattus norvegicus; experiment: Effect on fatty acid composition in Wistar rat assessed as change in plasma MUFA level at dose equivalent to 85 umol of tetradecylthioacetic acid, po after 6 days; type: functional
[11] = tested on: Rattus norvegicus; experiment: Effect on fatty acid composition in Wistar rat assessed as change in liver LCn-6/18:2 level at dose equivalent to 85 umol of tetradecylthioacetic acid, po after 6 days; type: functional; outline: as §1
[12] = tested on: Rattus norvegicus; experiment: Effect on fatty acid composition in Wistar rat assessed as change in liver 18;2, n-6 level at dose equivalent to 250 umol of tetradecylthioacetic acid, po after 6 days; type: functional; outline: as §1
[13] = tested on: Rattus norvegicus; experiment: Effect on fatty acid composition in Wistar rat assessed as change in plasma 18;2, n-6 level at dose equivalent to 85 umol of tetradecylthioacetic acid, po after 6 days; type: functional
[14] = tested on: Rattus norvegicus; experiment: Increase in [1-14C]palmitoyl-CoA oxidation in Wistar rat liver homogenate at 250 uM, po after 6 days; type: functional, organism-based
Outline: (§4)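 Rats were dosed by gastric intubation for 6 days with 85 or 250 µmol TTA-equivalent in 0.5% CMC, with palmitic acid controls. Liver was homogenized in 0.25 M sucrose, 10 mM HEPES pH 7.4, 1 mM EDTA at 0-4 °C. Palmitoyl-CoA oxidation was read as acid-soluble products from [1-14C]-palmitoyl-CoA in the postnuclear fraction. Mean ± SD, n=5.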

[15] = tested on: Rattus norvegicus; experiment: Increase in [1-14C]palmitoyl-CoA oxidation in po dosed Wistar rat liver homogenate after 6 days; type: functional, organism-based; outline: as §4
[16] = tested on: Rattus norvegicus; experiment: Plasma concentration in Wistar rat assessed as tetradecylthioacetic acid at dose equivalent to 85 umol of tetradecylthioacetic acid, po after 6 days; type: ADME, organism-based; details: in vivo, 144 h
[17] = tested on: Rattus norvegicus; experiment: Effect on fatty acid composition in Wistar rat assessed as change in plasma LCn-6/18:2 level at dose equivalent to 85 umol of tetradecylthioacetic acid, po after 6 days; type: functional
[18] = tested on: Rattus norvegicus; experiment: Effect on fatty acid composition in Wistar rat assessed as change in plasma MUFA level at dose equivalent to 250 umol of tetradecylthioacetic acid, po after 6 days; type: functional
[19] = tested on: Rattus norvegicus; experiment: Decrease in plasma triacylglycerol level in po dosed Wistar rat after 6 days; type: functional, organism-based; outline: as §2
[20] = tested on: Rattus norvegicus; experiment: Decrease in plasma cholesterol level in Wistar rat at dose equivalent to 250 umol of tetradecylthioacetic acid, po after 6 days relative to control; type: functional; parameters: scale not given: the % may be the effect or the level left; outline: as §2
[21] = tested on: Rattus norvegicus; experiment: Effect on fatty acid composition in Wistar rat assessed as change in liver LCPUFA, n-6 level at dose equivalent to 85 umol of tetradecylthioacetic acid, po after 6 days; type: functional; outline: as §1
[22] = tested on: Rattus norvegicus; experiment: Effect on fatty acid composition in Wistar rat assessed as change in plasma saturated fatty acid level at dose equivalent to 250 umol of tetradecylthioacetic acid, po after 6 days; type: functional
[23] = tested on: Rattus norvegicus; experiment: Effect on fatty acid composition in Wistar rat assessed as change in liver MUFA level at dose equivalent to 250 umol of tetradecylthioacetic acid, po after 6 days; type: functional; outline: as §1
[24] = tested on: Liver; experiment: Drug concentration in Wistar rat liver assessed as tetradecylthioacetic acid at dose equivalent to 85 umol of tetradecylthioacetic acid, po after 6 days; type: ADME, organism-based; details: in vivo, 144 h; outline: as §1
[25] = tested on: Rattus norvegicus; experiment: Effect on fatty acid composition in Wistar rat assessed as change in plasma 18;2, n-6 level at dose equivalent to 250 umol of tetradecylthioacetic acid, po after 6 days; type: functional
[26] = tested on: Rattus norvegicus; experiment: Decrease in plasma triacylglycerol level in Wistar rat at dose equivalent to 250 umol of tetradecylthioacetic acid, po after 6 days relative to control; type: functional; parameters: scale not given: the % may be the effect or the level left; outline: as §2
[27] = tested on: Rattus norvegicus; experiment: Effect on fatty acid composition in Wistar rat assessed as change in liver saturated fatty acid level at dose equivalent to 85 umol of tetradecylthioacetic acid, po after 6 days; type: functional; outline: as §1
[28] = tested on: Rattus norvegicus; experiment: Induction of PPAR-alpha-regulated mitochondrial fatty acyl-CoA oxidase activity in Wistar rat at dose equivalent to 250 umol of tetradecylthioacetic acid, po after 6 days relative to control; type: functional; details: in the assay text read “peroxisomal fatty acyl-CoA oxidase” for “mitochondrial fatty acyl-CoA oxidase”; outline: as §3
[29] = tested on: Rattus norvegicus; experiment: Effect on fatty acid composition in Wistar rat assessed as change in plasma LCPUFA, n-6 level at dose equivalent to 85 umol of tetradecylthioacetic acid, po after 6 days; type: functional
[30] = tested on: Rattus norvegicus; experiment: Plasma concentration in Wistar rat assessed as tetradecylthioacetic acid at dose equivalent to 250 umol of tetradecylthioacetic acid, po after 6 days; type: ADME, organism-based; details: in vivo, 144 h

For `CCCCCCCCCCCCCCSCC(=O)OC[C@H](COP(=O)([O-])OCC[N+](C)(C)C)OC(=O)CSCCCCCCCCCCCCCC` [PHOSPHATIDYLCHOLINE], the Activity [1] was 11.99%, the Activity [2] was 39.22% and the Activity [3] was 20%. The Activity [4] was 1.25%, the Activity [5] was 16.66% and the Activity [6] was “Dose-dependent effect”. For the same compound, the Activity [7] was 2.42%, the Activity [8] was 4.05% and the “fold change (FC)” value [9] was 3. The Activity [10] was 22.53%, the Activity [11] was 2.19% and the Activity [12] was 8.79%. The Activity [13] was 19.52%, the Activity [14] was “inactive” and the Activity [15] was “Dose-dependent effect”. For the same compound, the Drug uptake [16] was 0.9%, the Activity [17] was 0.97% and the Activity [18] was 21.62%. For the same compound, the Activity [19] was “Dose-dependent effect”, the Activity [20] was 60% and the Activity [21] was 26.13%. The Activity [22] was 35.25%, the Activity [23] was 16.33% and the Drug uptake [24] was 1.28%. The Drug uptake ([24]; in the assay text read “equivalent to 250 umol” for “equivalent to 85 umol”) was 3.34%, the Activity [25] was 17.97% and the Activity [26] was 60%. For the same compound, the Activity [27] was 39.67%, the “fold change (FC)” value [28] was 5 and the Activity [29] was 19.06%. It also gave a Drug uptake [30] of 1.95%.
